Structures are written as SMILES.

The nature of this data set: Toxicity liver stage against HepG2, at 10uM. Type of data set: cell-based. Further details: test concentration 10 uM, cell line HepG2-A16-CD81EGFP. To be noted: human, HepG2-A16-CD81EGFP cells; read-out: INHIBITION
An outline of the steps:
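Uninfected HepG2-A16-CD81EGFP cells, 3 × 10^3 per well, 1536-well, plated on prespotted compound at 10 μM final, parasite-free screening media added to match infected plates; puromycin 10 μM positive, DMSO 0.5% negative; run in parallel with 48 h PbLuc assay at 37 °C, 5% CO2; viability by CellTiter-Glo luminescence, normalized to controls.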
With `CNC(C)Cc1ccccc1Sc1ccc(O)cc1` (stereo not drawn), the cytotoxicity at 10 µM was 2.73%.
For `Cc1c(C(=O)O)sc2nc(Cc3ccccc3)nc(N)c12`, the cytotoxicity at 10 µM is -0.924%.
For `CN1CCC(N2CCN3C(=O)NC[C@H]3C2)CC1`, the cytotoxicity at 10 µM was 2.26%.
For `CN(C)C(=O)c1cccnc1SCc1ccccc1Cl`, the cytotoxicity at 10 µM was found to be 3.25%.
With `CC(C)c1sc(Br)nc1C(=O)NCc1cccnc1` the figure was 3.06%; with `O=C1CCC2(CCCN(C(=O)c3cccnc3)CC2)N1` (stereo not drawn), 6.56%.
With `O=C(Cc1ccsc1)N1CCc2ccc(=O)n(CC3CC3)c2CC1` the figure was 6.13%; with `CN1C(=O)CC(c2ccccc2)C12CCN(C(=O)c1ccc[nH]1)CC2` (stereo not drawn), 7.52%; with `COCCN(C)C(=O)c1nc2c(s1)CCCN2C(=O)C1CC1`, -143%.
With `O=C1CCC2(CCCN(c3ncc(F)cn3)CC2)N1Cc1ccccc1` (stereo not drawn) the figure was 2.87%.
Take `O=C(Cn1cc(C(=O)O)ccc1=O)NCc1ccc(F)c(Cl)c1`: the cytotoxicity at 10 µM is -5.88%.
With `CCC1=N[C@@]2(CC[C@@H]3CN(S(=O)(=O)CC)C[C@@H]32)C(=O)N1CC(C)C`, the cytotoxicity at 10 µM was -0.0582%.
For `Cc1nn(Cn2ccc(C(=O)N3CCOCC3)n2)c(C)c1Cl` the value was -0.112%; for `Cc1nn(C)c2cn(C(C)C(=O)NCc3cccnc3)nc12` (stereo not drawn), 5.55%.
With `Cc1cccnc1C(Cc1ccsc1)NCc1cnc(N(C)C)nc1` (stereo not drawn) the figure was 5.24%; with `COCCN1CCC(c2ncc(C(=O)N3CCOCC3)c(C)n2)CC1`, 1.36%; with `c1cc(N2CCCCC2)ccc1-c1noc(CN2CCOCC2)n1`, -1.59%.
With `O=C(CC1CCCC1)N1CCC(c2cc3ncccc3c(O)n2)CC1` the figure was -24.7%; with `COc1ccccc1Oc1cncc(C2CCCN(C)C2)n1` (stereo not drawn), -3.8%.
On to `CC(=O)N1CCCC(c2ccnc(N(C)C)n2)C1` (stereo not drawn), for which the cytotoxicity at 10 µM was -16.2%.
Take `Cc1cnc(N)c(C(=O)C2CCN(C(=O)c3cnc(C)nc3C)CC2)c1`: the cytotoxicity at 10 µM is -18%.
For the molecule `CC(=O)N1CCC(c2ccnc(Nc3cncnc3)n2)CC1`, the cytotoxicity at 10 µM was -33.2%.
With `c1cnc2[nH]c(C3CCCC3)c(CN3CCCCC3)c2c1` the figure was -26.9%; with `CN(CC(=O)Nc1cnn(-c2ccccc2S(C)(=O)=O)c1)C1CC1`, 0.315%; with `Cc1ccc(C2CSCCN2C(=O)c2ccncc2)cc1` (stereo not drawn), 2.96%.
With `O=C(Nc1cccnc1)NC1(c2cccc(F)c2)CC1` the figure was 1.41%.
For `CC(C)OCCS(=O)(=O)NC1CCN(C2CCCC2)C1` (stereo not drawn) the value was 1.68%; for `CCN(CC)C(CNC(=O)c1ccc(-n2cncn2)cc1)c1ccsc1` (stereo not drawn), -141%; for `CN1CCOC(CNCC(=O)NCCc2ccc(F)cc2)C1` (stereo not drawn), 1.38%.
As for `CCc1nc(CC)n(CC(=O)N(CC)CC)n1`, the cytotoxicity at 10 µM was determined as 3.1%.
With `CN(C)c1cc2c(nn1)CCN(C(=O)c1cc3c(s1)CCCC3)C2` the figure was -6.3%; with `Cc1nc(-c2cnn(C)c2)sc1C(=O)NCc1cccc(CN(C)C)c1`, 2.46%; with `CCNC(=O)CCN1CCCC1c1cccc2c1OCCO2` (stereo not drawn), -4%.
`CCOc1cc(CN(C)CC(C)(C)O)ccc1OC(F)F`: the cytotoxicity at 10 µM worked out at 2.31%.
For `CC(=O)N1CCN(C(=O)c2cnc(OC(C)C)c(Cl)c2)CC1` the value was -4.36%; for `COc1ccc(S(=O)(=O)NC(=O)c2c(C)noc2C(C)C)cc1OC`, -2.23%; for `COc1ccc2c(c1)CN(CC(=O)NC1CCCC1)CC2`, -1.77%.
For `O=C(Cc1csc(N2CCNC2=O)n1)NC1(c2ccccc2)CCC1` the value was -135%; for `COc1ccc(CC(=O)N2CCC(c3n[nH]c(C4CC4)n3)CC2)cc1`, -14.6%.
For `CCc1nc(CN2CCCCC2C(N)=O)cs1` (stereo not drawn) the value was -7.96%; for `CC(=O)N1CCCC1c1nnc2n1CCCCC2` (stereo not drawn), 4.31%.
For `CN(C)CC(=O)N1Cc2nc(C(=O)N3CCCN(C)CC3)oc2C1`, the cytotoxicity at 10 µM was -105%.
For `Cn1c2c(c(=O)n1C)CN(C(=O)c1cnccn1)CCC2` the value was -113%; for `Cc1nc(C(C)NCc2cc(O)c3cccc(F)c3n2)cs1` (stereo not drawn), 8.33%; for `N#Cc1c(N)nc2c(c1-c1c[nH]nc1C1CCCCC1)CC(N)CC2` (stereo not drawn), -3.06%.
For `CC1CN(Cc2ccccc2Cn2cccn2)CCN1C` (stereo not drawn) the value was -132%; for `CCNC(=O)C1CCN(c2nccc(C3CCCC3)n2)C1` (stereo not drawn), -5.6%.
For `O=C(O)c1coc(COc2cccc3cnccc23)n1` the value was -110%; for `CN(CCn1cnc(-c2ccccc2)c1-c1ncc[nH]1)S(C)(=O)=O`, 1.87%; for `CNC(=O)C1CCN(Cc2nc(-c3ccc(SC)cc3)oc2C)C1` (stereo not drawn), -0.465%.
As to `Cc1ccccc1C(C(=O)O)N(C)CC1CCOCC1` (stereo not drawn), the cytotoxicity at 10 µM was 3.88%.
With `CCCS(=O)(=O)N1CCN(c2cc(-n3ccnc3)nc(C)n2)CC1` the figure was -1.89%.
For `Cc1ccc(N2CC[C@]3(O)CCN(CCN4CCCC4=O)C[C@@H]3C2)nn1`, the cytotoxicity at 10 µM was -10.1%.
For `CC(=O)Nc1ccc(-c2ccccc2CCN)cc1` the value was 3.61%.
For the molecule `Cc1[nH]ccc1C(=O)N1CCN(C)C2(CCC(=O)N(C)CC2)C1` (stereo not drawn), the cytotoxicity at 10 µM is 5.95%.
With `COc1ncccc1NC(=O)N(CC(C)C)C1CC1` the figure was -0.874%.
With `Cc1ccc(C)c(CS(=O)(=O)CC(=O)NCCCOC(C)C)c1` the figure was -2.51%; with `CC(C(=O)NCCN1CCOCC1)n1cncn1` (stereo not drawn), -2.85%.
With `O=C(CCS(=O)(=O)C1CCCC1)NCc1ccccc1Cn1cncn1`, the cytotoxicity at 10 µM was -4.9%.
In the case of `Cc1nccn1-c1cc(CNC(=O)NCC2CCCO2)ccn1` (stereo not drawn), the cytotoxicity at 10 µM was -7.9%.
For `CC(C)CN1CC(C(=O)NCCOc2ccc3c(c2)OCO3)CC1=O` (stereo not drawn) the value was -1.39%.
`Cc1cc(C)n(C2CCCN(C(=O)c3ccc(N(C)C)nc3)C2)n1` (stereo not drawn): the cytotoxicity at 10 µM was -4.26%.
For `Cc1cc(C)n(CC2CCCN2C(=O)c2cncnc2C)n1` (stereo not drawn) the value was -2.98%; for `Cc1noc(C(C)N2CCN(Cc3nc(C)c(C)o3)CC2)n1` (stereo not drawn), 0.397%.
With `COCCN(Cc1nc2c(cnn2C)c(=O)[nH]1)C(C)c1ccccc1` (stereo not drawn) the figure was -1.47%; with `CC1CCN(Cc2ccc(CNC(=O)c3ccn(C)c(=O)c3)cc2)CC1`, -2.94%; with `Cn1ccc(C(=O)NCc2ccc(CN3CCCC3)cc2)cc1=O`, -13.5%.
With `CCc1nc2n(n1)CC(NCc1cnn(Cc3ccccc3)c1)CC2` (stereo not drawn) the figure was -10.4%.
As to `Cc1ccc(-n2cc(C(=O)N3CCCC(n4cccn4)C3)nn2)cc1` (stereo not drawn), the cytotoxicity at 10 µM is -20.3%.
For `O=C(NCCCn1ccnc1)NCC(c1ccco1)N1CCCC1` (stereo not drawn) the value was -8.86%; for `CCn1cnnc1CNC(=O)N1CCN(Cc2ccco2)CC1`, -17.4%; for `CCc1nc(CN2CCCC(NCc3nc(C)c(C)o3)C2)no1` (stereo not drawn), -12.1%.
For the molecule `O=C(CCc1nccs1)N1CCN(c2nccs2)CC1`, the cytotoxicity at 10 µM is -21.8%.
Turning to `CC(C)c1nc(CN2CCOCC2)cs1`, the cytotoxicity at 10 µM is -7.49%.
For `CCc1nc(CN2CCCN(C(=O)C3CCOCC3)CC2)cs1` the value was -8.11%; for `O=C(O)c1csc(S(=O)(=O)Nc2cccc(OCC(F)(F)F)c2)c1`, -13.1%; for `Cc1cnn(CC2CN(Cc3cccc(OCC(N)=O)c3)CCO2)c1` (stereo not drawn), -7.18%.
For `CC(C)(O)CN1CCN(C(=O)c2cc(Cl)cc3cccnc23)CC1` the value was -7.93%.
With `COc1ccc(F)cc1CN1CCCC(c2cc(C(N)=O)[nH]n2)C1` (stereo not drawn) the figure was 0.313%; with `CCN1CCCC(CNC(=O)C2(c3cccc(Cl)c3)CC2)C1` (stereo not drawn), -2.77%.
`COCCOc1ccccc1CNCc1c(C)nn(C)c1N(C)C`: the cytotoxicity at 10 µM is -5.65%.
With `O=C(c1cc(F)ccc1F)C1CCN(C(=O)c2ccc(=O)[nH]n2)CC1` the figure was 3.42%; with `CC(C)COC(C)C(=O)NCc1ccc(OC(C)C)nc1` (stereo not drawn), 2.12%.
For the molecule `Cc1nc(CN2CCCC(N(C)Cc3cscn3)C2)no1` (stereo not drawn), the cytotoxicity at 10 µM is 16.8%.
With `CN1CCCC(c2ccc(N3CCOCC3)cn2)C1` (stereo not drawn) the figure was -6.47%.
With `CNCc1ccc([C@@H]2CN(C(C)=O)C[C@H]2C(N)=O)cc1` the figure was 5.32%.
As to `CC(=O)N1CCN(Cc2cccs2)CC2(CC(=O)N(C)C2)C1` (stereo not drawn), the cytotoxicity at 10 µM was 1.7%.
For `CC(C)N1CCc2nnc(COc3cncnc3)n2CC1` the value was 2.7%.
For `CN(C)C(=O)N1CCC[C@]2(C(=O)N(C)C)CN(c3ccccn3)C[C@@H]2C1` the value was 7.13%; for `c1nc(CN2CCC3(CC2)COCCN3CC2CC2)c[nH]1`, -1.26%; for `CN(C)CCOCc1cncc2c1CCN(C1CCOC1)C2` (stereo not drawn), 9.68%.
Take `c1coc(CN2CCO[C@H]3[C@H](OCC4CC4)CC[C@@H]32)c1`: the cytotoxicity at 10 µM came out at 5.22%.
With `Cc1ccc(CN2CCC[C@@H]3CN(C(=O)c4ccco4)C[C@@H]32)o1` the figure was 8.83%; with `CN(Cc1ccco1)[C@@H]1CN(C(=O)c2cnccn2)C[C@@H]2CCCO[C@@H]21`, 3.25%; with `c1cncc(OC[C@@H]2CCC[C@@]23CNCCO3)c1`, 10.5%.
As for `CNCCc1nc2cc(F)ccc2[nH]1`, the cytotoxicity at 10 µM is 22%.
As for `CC(C)NC(=O)CC1CC2(CCN(CC3CC3)CC2)Oc2ccccc21` (stereo not drawn), the cytotoxicity at 10 µM was -2.42%.
As to `Cn1ccc(CN2CCOCC23CCNCC3)n1`, the cytotoxicity at 10 µM was 6.77%.

(Values after ChEMBL document CHEMBL4513216, “Probing the Open Global Health Chemical Diversity Library for Multistage-Active Starting Points for Next-Generation Antimalarials” (ACS Infect Dis, 2020).)
